The source made the active and inactive calls. The rule behind the calls is not given here.
Tests used:
Hepatitis C virus [1] = test: Antiviral activity against HCV infected in human Huh7.5 cells assessed as inhibition of IL-8 level by ELISA in presence of ribavirin; assay type: functional, organism-based; conditions: Hepacivirus hominis; Huh-7
Hepatitis C virus [2] = test: Antiviral activity against HCV genotype 1b Con1 infected in human Huh7.5 cells assessed as inhibition of NS5B expression in total cell lysate at 2 uM by Western blot analysis; assay type: functional, organism-based; conditions: Hepacivirus hominis, isolate Con1, Huh-7
Method in brief: (§1)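 Con1b replicon cells treated with 2 μM. Total lysates, and a membrane fraction prepared by hypotonic buffer, dounce homogenization, 220g spin and then 68 000g for 1 h at 4 °C, analyzed by Western blot for NS5A and NS5B.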

Hepatitis C virus [3] = test: Antiviral activity against HCV genotype 1b Con1 infected in human Huh7 cells xenografted in immunodeficient NOD/SCID mouse assessed as inhibition of NS5A expression in liver at 50 mg/kg, ip up to 14 days by Western blot analysis; assay type: functional, organism-based; conditions: Hepacivirus hominis, isolate Con1, Huh-7
Method in brief: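 Liver tissue from NOD/SCID mice engrafted with Huh7 Con1b replicon cells and dosed ip at 50 mg/kg for 14 days (5 per group). NS5A protein read by SDS-PAGE Western blot with chemiluminescence detection.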

Hepatitis C virus [4] = test: Antiviral activity against HCV genotype 1b Con1 infected in human Huh7 cells xenografted in immunodeficient NOD/SCID mouse assessed as inhibition of NS5B expression in liver at 50 mg/kg, ip up to 14 days by DAPI staining based confocal microscopy; assay type: functional, organism-based; conditions: Hepacivirus hominis, isolate Con1, Huh-7
[5] = Cytotoxicity against HCV infected human Huh7.5 cells assessed as cell death by MTT assay in presence of telaprevir; assay type: cell-based; conditions: huh-7
Hepatitis C virus [6] = test: Antiviral activity against HCV genotype 1b Con1 infected in human Huh7.5 cells assessed as inhibition of NS5B expression at 2 uM by DAPI staining based confocal microscopy; assay type: functional, organism-based; conditions: Hepacivirus hominis, isolate Con1, Huh-7
Method in brief: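 Con1b replicon cells treated at 2 μM. Stained with Alexa red anti-NS5A and Alexa green anti-NS5B antibodies plus DAPI, then imaged by confocal microscopy for colocalization. Images representative of at least three experiments.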

Hepatitis C virus [7] = test: Antiviral activity against HCV genotype 2a JFH1 infected in human Huh7.5 cells expressing GFP-fused NS5A measured 72 hrs post infection by hoechst 33342 staining based confocal microscopy; assay type: functional, organism-based, Hepacivirus hominis; conditions: JFH-1, Huh-7, 72 h
[8] = molecular target: T1, Peptidyl-prolyl cis-trans isomerase A (Homo sapiens, UniProt P62937); test: Inhibition of recombinant GST-tagged Cyclophilin A (unknown origin) interaction with HCV GST-tagged NS5A at 2 to 4 uM by GST pulldown assay
Target sequence in this assay (P62937 whole entry, looked up): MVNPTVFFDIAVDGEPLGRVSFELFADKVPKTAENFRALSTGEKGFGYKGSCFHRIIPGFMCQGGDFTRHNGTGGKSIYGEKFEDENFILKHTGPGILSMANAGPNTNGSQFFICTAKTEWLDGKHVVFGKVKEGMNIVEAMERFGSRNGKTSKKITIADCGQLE

[9] = molecular target: T1, Peptidyl-prolyl cis-trans isomerase A
Target sequence in this assay (P62937 whole entry): as the sequence (P62937 whole entry, looked up) above

Hepatitis C virus [10] = test: Antiviral activity against HCV genotype 1b Con1 infected in human Huh7.5 cells assessed as inhibition of NS5A expression in total cell lysate at 2 uM by Western blot analysis; assay type: functional, organism-based; conditions: Hepacivirus hominis, isolate Con1, Huh-7; method in brief: as §1
Hepatitis C virus [11] = test: Antiviral activity against HCV genotype 1b Con1 infected in human Huh7.5 cells assessed as stimulation of STAT2 expression at 2 uM incubated up to 96 hrs by Western blot analysis; assay type: functional, organism-based; conditions: Hepacivirus hominis, isolate Con1, Huh-7, TDE = time-dependent effect
[12] = molecular target: Peptidyl-prolyl cis-trans isomerase B (Homo sapiens, UniProt P23284)
Peptidyl-prolyl cis-trans isomerase B, sequence (P23284 whole entry): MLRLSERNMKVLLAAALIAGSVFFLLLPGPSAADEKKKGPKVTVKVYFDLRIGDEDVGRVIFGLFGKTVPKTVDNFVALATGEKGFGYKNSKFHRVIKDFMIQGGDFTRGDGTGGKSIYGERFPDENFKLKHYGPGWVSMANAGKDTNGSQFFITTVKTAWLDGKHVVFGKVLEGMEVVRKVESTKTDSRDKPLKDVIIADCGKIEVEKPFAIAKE

Mus musculus [13] = species on record: Mus musculus; test: Activation of calcium-dependent calcineurin phosphatase activity in ionomycin-stimulated BALB/c mouse splenocytes assessed as dephosphorylation of NFAT1 at 1 to 10 uM preincubated for 20 hrs followed by ionomycin stimulation measured after 4 hrs by Western blot analysis
Method in brief: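 Mouse splenocytes, 2 × 10^6/well, exposed to compound for 20 h at 37 °C, then ionomycin 1 μg/mL for 4 h. Lysed on ice for 10 min and spun at 19 000g. NFAT phosphorylation status in the supernatant read by Western blot with anti-NFATc1 antibody.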

Hepatitis C virus [14] = test: Antiviral activity against recombinant HCV genotype 2a JFH1 infected in human […] for 5 hrs measured on day 3 post infection by luciferase reporter gene assay; assay type: functional, organism-based, Hepacivirus hominis; conditions: JFH-1, Huh-7
Method in brief: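 Huh7.5 cells infected with JFH1-Luc virus (MOI 0.004) for 5 h at 37 °C with 3-fold serial dilutions of compound. Renilla luciferase read from lysates on day 3 postinfection to derive EC50.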

[15] = Cytotoxicity against mock-infected human Huh7.5 cells assessed as reduction in cell viability incubated for 5 hrs by MTT assay; assay type: cell-based, Huh-7; conditions: mock-infected Huh7.5 cells
Method in brief: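 Mock-infected Huh7.5 cells run alongside the JFH1-Luc antiviral assay with 3-fold serial dilutions. Viability read by MTT assay to give CC50.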

Hepatitis C virus [16] = test: Antiviral activity against HCV genotype 1b Con1 infected in human Huh7.5 cells assessed as stimulation of OAS1 expression at 2 uM incubated up to 96 hrs by Western blot analysis; assay type: functional, organism-based; conditions: Hepacivirus hominis, isolate Con1, Huh-7, TDE = time-dependent effect
Hepatitis C virus [17] = test: Antiviral activity against HCV genotype 1b Con1 infected in human Huh7.5 cells assessed as stimulation of IRF9 mRNA expression at 2 uM incubated up to 96 hrs by qRT-PCR method; assay type: functional, organism-based; conditions: Hepacivirus hominis, isolate Con1, Huh-7, TDE = time-dependent effect
Method in brief: (§2)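 mRNA measured by SYBR Green qRT-PCR using the 2^−ΔΔCT method, normalized to GAPDH and expressed as fold change vs controls.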

[18] = Cytotoxicity against HCV genotype 2a JFH1 infected human Huh7.5 cells expressing GFP-fused NS5A assessed as reduction in cell viability measured 72 hrs post infection by hoechst 33342 staining based confocal microscopy; parameters: species or system Huh-7
Mus musculus [19] = species on record: Mus musculus; test: Activation of calcium-dependent calcineurin phosphatase activity in ionomycin-stimulated BALB/c mouse splenocytes assessed as nuclear translocation of NFAT1 at 5 uM preincubated for 20 hrs followed by ionomycin stimulation measured after 4 hrs by DAPI staining based confocal microscopy
Method in brief: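 Splenocytes were pretreated 20 h, then stimulated with ionomycin 1 μg/mL for 4 h. Fixed in 3.7% formaldehyde, permeabilized with 0.5% Triton X-100, and incubated overnight at 4 °C with anti-NFAT1 (1:100, 3% BSA). Alexa 546 secondary 1:200 for 2 h, DAPI counterstain, then confocal imaging of NFAT1 localization.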

Hepatitis C virus [20] = test: Antiviral activity against HCV genotype 1b Con1 infected in human Huh7.5 cells assessed as stimulation of OAS1 mRNA expression at 2 uM incubated up to 96 hrs by qRT-PCR method; assay type: functional, organism-based; conditions: Hepacivirus hominis, isolate Con1, Huh-7, TDE = time-dependent effect; method in brief: as §2
Mus musculus [21] = test: Hepatotoxicity in BALB/c mouse assessed as changes in serum aspartate transaminase level at 50 mg/kg, iv for 2 weeks by GOT kit assay; assay type: toxicity, organism-based; conditions: in vivo, 336 h
Mus musculus [22] = test: Hepatotoxicity in BALB/c mouse assessed as changes in serum alanine transaminase level at 50 mg/kg, iv for 2 weeks by GPT kit assay; assay type: toxicity, organism-based; conditions: in vivo, 336 h
Hepatitis C virus [23] = test: Antiviral activity against HCV genotype 1b Con1 infected in human Huh7.5 cells assessed as reduction of IL-8 mRNA expression at 2 uM incubated up to 96 hrs by qRT-PCR method; assay type: functional, organism-based; conditions: Hepacivirus hominis, isolate Con1, Huh-7, TDE = time-dependent effect; method in brief: as §2
[24] = molecular target: T1, Peptidyl-prolyl cis-trans isomerase A; test: Inhibition of human Cyclophilin A interaction with HCV genotype 1b Con1 NS5A in human Huh7.5 cells after 72 hrs by mammalian two-hybrid assay; assay type: cell-based; conditions: Huh-7
Target sequence in this assay (P62937 whole entry, looked up): as the sequence (P62937 whole entry, looked up) above

[25] = molecular target: T1, Peptidyl-prolyl cis-trans isomerase A; test: Inhibition of human Cyclophilin A interaction with HCV genotype 1b Con1 NS5B in human Huh7.5 cells after 72 hrs by mammalian two-hybrid assay; assay type: cell-based; conditions: Huh-7
Target sequence in this assay (P62937 whole entry, looked up): as above

EC50 (Hepatitis C virus [7]): 1.12 µM
inhibition [8]: Active
Kd [9]: 0.57 µM
Kd [12]: 2.1 µM
Activity (Mus musculus [13]): Active
EC50 (Hepatitis C virus [14]): 5.2 µM
Activity (Mus musculus [19]): Active
inhibition [24]: Active
inhibition [25]: Active
Compound: COc1cc(C(C(=O)NC2CCCCC2)N(C(=O)Cc2c[nH]c3ccccc23)c2ccc(C(C)C)cc2)cc(OC)c1OC (stereo not given)
inhibition (Hepatitis C virus [1]): Active
inhibition (Hepatitis C virus [2]): Active
inhibition (Hepatitis C virus [3]): Active
inhibition (Hepatitis C virus [4]): Active
Activity [5]: Non-toxic
inhibition (Hepatitis C virus [6]): Active
inhibition (Hepatitis C virus [10]): Active
Activity (Hepatitis C virus [11]): tde
CC50 at 5 h [15]: > 100 µM
Activity (Hepatitis C virus [16]): tde
Activity (Hepatitis C virus [17]): tde
CC50 at 72 h [18]: 22.3 µM
Activity (Hepatitis C virus [20]): tde
Activity (Mus musculus [21]): Non-toxic
Activity (Mus musculus [22]): Non-toxic
Activity (Hepatitis C virus [23]): tde

Source: ChEMBL document CHEMBL3751796, “Structure-Based Discovery of Novel Cyclophilin A Inhibitors for the Treatment of Hepatitis C Virus Infections” (J Med Chem, 2015)
